Test results published in ChEMBL document CHEMBL4014307, “Diindolylmethane Derivatives: Potent Agonists of the Immunostimulatory Orphan G Protein-Coupled Receptor GPR84” (J Med Chem, 2017).
Active and inactive are the calls of the source.

Columns and labels:
[1] = molecular target: T1, Free fatty acid receptor 4 (Homo sapiens) (UniProt Q5NUL3); assay: Antagonist activity at human FFAR4 expressed in CHO cells assessed as inhibition of TUG-89-induced beta-arrestin recruitment at 10 uM preincubated for 30 mins followed by TUG-89 addition measured after 90 mins by beta-galactosidase complementation assay; type: cell-based
T1 sequence (whole entry): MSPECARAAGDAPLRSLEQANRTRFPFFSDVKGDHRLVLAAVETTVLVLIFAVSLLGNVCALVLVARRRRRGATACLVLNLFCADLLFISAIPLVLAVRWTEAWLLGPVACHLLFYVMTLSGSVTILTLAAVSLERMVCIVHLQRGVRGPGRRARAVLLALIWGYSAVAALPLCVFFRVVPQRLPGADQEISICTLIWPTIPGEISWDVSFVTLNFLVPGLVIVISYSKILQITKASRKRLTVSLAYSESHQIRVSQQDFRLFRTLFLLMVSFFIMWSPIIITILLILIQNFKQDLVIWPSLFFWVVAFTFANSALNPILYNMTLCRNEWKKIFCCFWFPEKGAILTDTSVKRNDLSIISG

[2] = molecular target: T2, Aryl hydrocarbon receptor (Homo sapiens, UniProt P35869); assay: Activation of AhR in human HepG2 cells assessed as induction of CYP1A1 mRNA expression after 18 hrs by RT-PCR method; type: ADME, cell-based
T2 sequence (P35869 whole entry): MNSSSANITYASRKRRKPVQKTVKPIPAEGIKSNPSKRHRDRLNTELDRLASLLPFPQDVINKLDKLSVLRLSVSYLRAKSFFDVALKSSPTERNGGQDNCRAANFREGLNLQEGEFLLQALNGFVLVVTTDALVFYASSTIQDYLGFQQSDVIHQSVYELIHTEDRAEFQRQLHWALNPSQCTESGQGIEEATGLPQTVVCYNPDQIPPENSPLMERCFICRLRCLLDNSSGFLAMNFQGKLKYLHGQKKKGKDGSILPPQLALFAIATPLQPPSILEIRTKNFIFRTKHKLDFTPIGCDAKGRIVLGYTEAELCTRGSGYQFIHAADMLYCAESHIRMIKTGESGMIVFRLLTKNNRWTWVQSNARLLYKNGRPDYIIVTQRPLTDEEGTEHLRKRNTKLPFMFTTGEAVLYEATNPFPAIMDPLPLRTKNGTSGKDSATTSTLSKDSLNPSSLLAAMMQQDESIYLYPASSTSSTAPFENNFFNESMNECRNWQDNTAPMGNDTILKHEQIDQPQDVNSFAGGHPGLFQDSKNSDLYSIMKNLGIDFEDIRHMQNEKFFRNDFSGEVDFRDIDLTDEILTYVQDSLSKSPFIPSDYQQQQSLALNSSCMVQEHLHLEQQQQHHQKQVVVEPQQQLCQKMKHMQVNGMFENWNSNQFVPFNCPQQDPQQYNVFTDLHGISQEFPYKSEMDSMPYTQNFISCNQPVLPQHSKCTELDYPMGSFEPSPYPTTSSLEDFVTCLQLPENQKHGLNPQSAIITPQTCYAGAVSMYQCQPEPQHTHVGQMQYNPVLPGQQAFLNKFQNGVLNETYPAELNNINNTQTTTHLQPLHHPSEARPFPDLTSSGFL
Summary of the method: (§1)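 HepG2 cells (3x10^5 cells/ml) stimulated 18 h with 5 µM or 20 µM test compound or left untreated; 3-methylcholanthrene (10 µM) as positive control. RNA extracted for read-out; three independent experiments.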

[3] = molecular target: T3, G-protein coupled receptor 84 (Homo sapiens, UniProt Q9NQS5); assay: Agonist activity at Gi coupled human GPR84 expressed in CHO cells assessed as inhibition of forskolin-induced cAMP accumulation at 10 uM after 15 mins in presence of [3H]-cAMP by radiometric assay relative to decanoic acid; type: functional, cell-based
T3 sequence (Q9NQS5 whole entry): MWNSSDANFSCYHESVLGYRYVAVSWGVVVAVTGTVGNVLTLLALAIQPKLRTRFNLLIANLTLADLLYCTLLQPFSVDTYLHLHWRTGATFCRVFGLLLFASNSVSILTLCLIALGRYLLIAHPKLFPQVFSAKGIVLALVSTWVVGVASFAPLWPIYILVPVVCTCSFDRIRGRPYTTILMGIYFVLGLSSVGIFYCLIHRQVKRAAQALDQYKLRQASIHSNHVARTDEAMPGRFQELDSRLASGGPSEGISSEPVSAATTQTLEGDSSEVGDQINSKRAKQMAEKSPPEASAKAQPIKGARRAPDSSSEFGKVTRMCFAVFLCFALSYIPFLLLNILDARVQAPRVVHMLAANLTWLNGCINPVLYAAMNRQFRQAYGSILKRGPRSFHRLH
Summary of the method: (§2)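 Forskolin (10 µM) added with or without test compound for 15 min. Cells lysed in hot (90 °C) EDTA/Triton X-100 solution. cAMP measured radiometrically with bovine adrenal binding protein and [³H]cAMP, expressed as % of forskolin-alone response.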

[4] = Stability of the compound in 1 mM sodium hydroxide solution at 100 uM at pH 11 up to 24 hrs by HPLC-MS analysis; type: physicochemical; settings: buffer, pH 11, 24 h
Summary of the method: (§3)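 Stock (2.5 mM in methanol/acetonitrile 1:1) diluted to 100 µM final in water, 0.01 % aqueous ammonia (pH 9), 1 mM NaOH (pH 11), or artificial gastric acid (pepsin, NaCl, HCl; pH 1.2). Incubated at 37 °C up to 24 h, sampled at intervals. Analysed by LC-ESI-MS on C18 at 25 °C with water/2 mM ammonium acetate–acetonitrile gradient.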

CHO = assay: Effect on forskolin-induced cAMP accumulation in CHO cells preincubated for 5 mins followed by forskolin addition measured after 15 mins in presence of [3H]-cAMP by radiometric assay; type: ADME, cell-based, Cricetulus griseus; settings: chinese hamster, 0.25 h
Summary of the method: as §2, with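 “CHO cells stably expressing human GPR84, or the parent non-transfected CHO line, incubated in HBSS (pH 7.4) at 37 °C with RO-20-1724 (final 40 µM). Forskolin” for “Forskolin”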

[5] = Stability of the compound in water at 100 uM up to 24 hrs by HPLC-MS analysis; type: physicochemical; settings: buffer; summary of the method: as §3
[6] = Stability of the compound in pH 1.2 artificial gastric fluid containing HCl, NaCl and pepsin assessed as parent compound remaining at 100 uM after 2 hrs by HPLC-MS analysis; summary of the method: as §3
[7] = molecular target: T1, Free fatty acid receptor 4 (Homo sapiens); assay: Agonist activity at human FFAR4 expressed in CHO cells assessed as beta-arrestin recruitment at 10 uM after 90 mins by beta-galactosidase complementation assay; type: cell-based
Summary of the method: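 Human FFAR4 in CHO β-galactosidase complementation cells, 30,000 per well, serum-free F12 ~4 h before assay; final DMSO 1 %, compounds 10 µM. Agonist mode: 90 min with agonist, then detection 60 min rt dark; luminescence. 3–4 experiments in duplicate.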

[8] = Stability of the compound in pH 1.2 artificial gastric fluid containing HCl, NaCl and pepsin assessed as parent compound remaining at 100 uM after 4 hrs by HPLC-MS analysis; summary of the method: as §3
[9] = molecular target: G-protein coupled receptor 35 (Homo sapiens) (UniProt Q9HC97); assay: Agonist activity at human GPR35 at 10 uM
G-protein coupled receptor 35 (Homo sapiens), sequence (Q9HC97 whole entry): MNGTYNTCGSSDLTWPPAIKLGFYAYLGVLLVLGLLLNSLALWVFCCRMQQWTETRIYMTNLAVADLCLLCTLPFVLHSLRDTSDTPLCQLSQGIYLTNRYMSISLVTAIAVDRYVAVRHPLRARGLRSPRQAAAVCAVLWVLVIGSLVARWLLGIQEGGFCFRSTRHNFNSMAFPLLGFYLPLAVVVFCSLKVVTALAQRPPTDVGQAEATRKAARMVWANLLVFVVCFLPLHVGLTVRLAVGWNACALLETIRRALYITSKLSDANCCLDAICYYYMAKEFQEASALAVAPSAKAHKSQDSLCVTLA

[10] = molecular target: T3, G-protein coupled receptor 84; assay: Agonist activity at human GPR84 expressed in CHO cells assessed as beta-arrestin recruitment at 10 uM after 90 mins by beta-galactosidase complementation assay relative to embelin; type: cell-based
Summary of the method: (§4)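 CHO cells co-expressing human GPR84–β-galactosidase fragment and β-arrestin–complementary fragment, 20,000 per well. Compounds in DMSO (final ≤1 %) added for 90 min, then detection reagent for 60 min at rt; luminescence read. Three to five independent experiments in duplicate.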

[11] = Stability of the compound in 0.01% ammonia solution at 100 uM at pH 9 up to 24 hrs by HPLC-MS analysis; type: physicochemical; settings: buffer, pH 9, 24 h; summary of the method: as §3
[12] = molecular target: T3, G-protein coupled receptor 84; assay: Agonist activity at Gi coupled human GPR84 expressed in CHO cells assessed as inhibition of forskolin-induced cAMP accumulation after 15 mins in presence of [3H]-cAMP by radiometric assay; type: functional, cell-based; summary of the method: as §2
[13] = Stability of the compound in pH 1.2 artificial gastric fluid containing HCl, NaCl and pepsin assessed as parent compound remaining at 100 uM after 1 hr by HPLC-MS analysis; summary of the method: as §3
[14] = molecular target: Free fatty acid receptor 1 (Homo sapiens, UniProt O14842); assay: Agonist activity at Gq protein coupled human FFAR1 expressed in human 1321N1 cells assessed as induction of intracellular calcium level at 10 uM measured at 1.2 secs time interval by Fluo-4-AM dye based fluorescence assay; type: functional, cell-based
Free fatty acid receptor 1, sequence (O14842 whole entry): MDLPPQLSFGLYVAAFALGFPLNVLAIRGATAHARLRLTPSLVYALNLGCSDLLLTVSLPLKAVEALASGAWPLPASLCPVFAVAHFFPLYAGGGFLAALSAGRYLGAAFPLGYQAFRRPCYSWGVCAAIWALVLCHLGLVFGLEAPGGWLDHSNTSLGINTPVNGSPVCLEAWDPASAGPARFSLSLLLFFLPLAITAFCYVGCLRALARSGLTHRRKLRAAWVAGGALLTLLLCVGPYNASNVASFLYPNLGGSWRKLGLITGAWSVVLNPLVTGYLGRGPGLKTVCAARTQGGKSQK
Summary of the method: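 1321N1 astrocytoma cells retrovirally expressing human FFAR1, 50,000 per well, loaded 60 min at rt in dark with 3 µM Fluo-4-AM and 0.06 % Pluronic F-127 in HBSS. Compounds at 10 µM final; antagonist mode uses 30 min preincubation before TUG-424 (final 1 µM). Fluorescence at 520 nm (excitation 485 nm), 90 reads at 1.2 s intervals. Normalized to TUG-424 at 10 µM (agonist) or 1 µM (antagonist).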

[15] = molecular target: T3, G-protein coupled receptor 84; assay: Agonist activity at Gi coupled human GPR84 expressed in CHO cells assessed as inhibition of forskolin-induced cAMP accumulation up to 100 uM preincubated for 5 mins followed by forskolin addition measured after 15 mins in presence of [3H]-cAMP by radiometric assay; type: functional, cell-based
Summary of the method: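 Concentration-response in CHO-hGPR84 cells. Compound preincubated 5 min, then forskolin 10 µM added for a further 15 min. Maximal forskolin-induced cAMP without agonist set as 100 %. […] Mean ± SEM of 3 independent experiments in duplicate.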

[16] = molecular target: T2, Aryl hydrocarbon receptor; assay: Activation of AhR in human HepG2 cells assessed as induction of CYP1A1 mRNA expression at 10 uM after 18 hrs by RT-PCR method; type: ADME, cell-based
Summary of the method: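 HepG2 cells seeded at 3x10^5 cells/ml were exposed to compound for 18 h alongside untreated cells and a 3-methylcholanthrene (10 µM) positive control. Total RNA was then extracted for transcript measurement. Three independent experiments were run.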

[17] = molecular target: T3, G-protein coupled receptor 84; assay: Positive allosteric modulation of Gi coupled human GPR84 expressed in CHO cells assessed as potentiation of decanoic acid-induced inhibition of forskolin-induced cAMP accumulation by measuring increase in fold shift in decanoic acid EC50 at 0.1 to 30 uM after 15 mins in presence of [3H]-cAMP by radiometric assay; type: functional, cell-based
[18] = molecular target: T3, G-protein coupled receptor 84; assay: Antagonist activity at Gi coupled human GPR84 expressed in CHO cells assessed as inhibition of decanoic acid-induced receptor activation at 10 uM; type: cell-based
[19] = molecular target: T3, G-protein coupled receptor 84; assay: Agonist activity at human GPR84 expressed in CHO cells assessed as beta-arrestin recruitment after 90 mins by beta-galactosidase complementation assay; type: cell-based; summary of the method: as §4
[20] = Stability of the compound in pH 1.2 artificial gastric fluid containing HCl, NaCl and pepsin at 100 uM up to 24 hrs by HPLC-MS analysis; summary of the method: as §3
[21] = molecular target: T2, Aryl hydrocarbon receptor; assay: Activation of AhR in human HepG2 cells assessed as induction of CYP1A1 mRNA expression at 5 to 20 uM after 18 hrs by RT-PCR method; type: ADME, cell-based; summary of the method: as §1
[22] = molecular target: T2, Aryl hydrocarbon receptor; assay: Activation of AhR in human HepG2 cells assessed as induction of CYP1A1 mRNA expression at 20 uM after 18 hrs by RT-PCR method; type: ADME, cell-based; summary of the method: as §1
[23] = molecular target: T3, G-protein coupled receptor 84; assay: Ratio of EC50 for human GPR84 expressed in CHO cells assessed as beta-arrestin recruitment to EC50 for Gi coupled human GPR84 expressed in CHO cells assessed as inhibition of forskolin-induced cAMP accumulation; type: functional, cell-based

Compound | inhibition [1] | Emax [3] | Stability [4] | Activity (CHO) | Stability [5] | Activity [7] | Stability [8] | Activity [9] | Emax [10] | Stability [11] | inhibition [12] | Activity [14] | EC50 [12] | EC50 [19] | further results
c1ccc2c(Cc3c[nH]c4ccccc34)c[nH]c2c1 [ARUNDINE] | inactive | 125% | Stable | Non-Toxic | Stable | inactive | 35% | inactive | 60% | Stable | Dose-dependent effect | inactive | – | – | Activity [2]: Dose-dependent effect; fold change (FC) [3]: 29; Stability [6]: 49%; Stability [13]: 63%
Cc1ccc2cc3c(ccc4ccccc43)c3c2c1CC3 [3-METHYLCHOLANTHRENE] | – | – | – | – | – | – | – | – | – | – | – | – | – | – | inhibition [15]: inactive; Activity [16]: Active
CCC(c1c[nH]c2ccccc12)c1c[nH]c2ccccc12 | inactive | -24% | – | – | – | inactive | – | inactive | 67% | – | – | inactive | > 10 µM | 2.97 µM | Activity [17]: inactive; inhibition [18]: inactive
Fc1cccc2c(Cc3c[nH]c4c(F)cccc34)c[nH]c12 | inactive | 129% | Stable | – | Stable | inactive | – | – | 99% | Stable | – | inactive | 0.113 µM | 6.07 µM | Stability [20]: Stable
Fc1cc(F)c2[nH]cc(Cc3c[nH]c4c(F)cc(F)cc34)c2c1 | inactive | 131% | – | Non-Toxic | – | inactive | – | inactive | 385% | – | Dose-dependent effect | inactive | – | – | Activity [21]: Not Active
Fc1ccc2[nH]cc(Cc3c[nH]c4ccc(F)cc34)c2c1 | inactive | 117% | Stable | Non-Toxic | Stable | inactive | 57% | inactive | 125% | Stable | Dose-dependent effect | inactive | 0.08 µM | 4.33 µM | Activity [22]: Not Active; Ratio EC50 [23]: 54
